A selection: hits, their analogues and other compounds. The true share with any hit is near 1.8%.
eIF4H FP inh: human eIF4H binding inhibitors, primary screen, translation initiation inhibitor project, biochemical, uHTS, fluorescence polarization | Eukaryotic translation initiation factor 4H (Homo sapiens), Q15056 | eIF4H fluorescence polarization binding assay | inhibition, % at 35 µM | actives 0.94% (n = 290,000) | AID 2012, 2009;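 also: calls also rest on retests at 20 µM and on dose response follow-up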
MT1-MMP act inh: blockers of MT1-MMP proenzyme processing, primary screen, HT1080 RFP-PRO-GFP cells, GFP/RFP fluorescence | Matrix metalloproteinase-14 (Homo sapiens), P50281 | GFP/RFP ratio fluorescence, overnight; percent of plate control window, DMSO zero | GFP/RFP ratio change, % at 20 µM | actives 0.061% (n = 360,000) | AID 651647, 2012;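 active = GFP/RFP ratio change of at least 30% with cell ATP level not reduced by more than half and red fluorescence within 50% of control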
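Read-out: GFP/RFP fluorescence ratio; Test system: RFP-PRO-GFP reporter HT1080 cells; Compound dosing: single-point 20 µM compound, 1% DMSO; Times: overnight compound exposure at 37 °C.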
PABP1 MLLE inh: inhibitors of PABP1 MLLE–PAM2 peptide binding, primary screen, biochemical, fluorescence polarization, FITC-PAM2, GST-MLLE; actives 0.36% (n = 360,000); Polyadenylate-binding protein 1 (Homo sapiens), P11940; inhibition, % at 20 µM; AID 588489, 2011; in the data active = inhibition above about 35%, passing the limit was not always enough
SKN-1 inh: suppressors of acrylamide-induced Pgst-4::GFP reporter in worms, primary screen, SKN-1 inhibitor project, whole organism, uHTS, GFP/RFP fluorescence ratio, strain VP596; C. elegans VP596 Pgst-4::GFP/RFP ratio, 24 h; inhibition, % at 21.8 µM; actives 0.49% (n = 360,000); AID 624304, 2012;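 active = interference check ratio from 0.5 to 1.5 plus GFP to RFP signal ratio inhibition reaching or exceeding a fixed threshold, cut at about 30% in these data, passing the limit was not always enough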
PABP FP inh: PABP poly(A) RNA binding inhibitors, primary screen, biochemical, fluorescence polarization, uHTS; calls only at 35 µM; actives 1% (n = 290,000);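 also: calls also rest on retests at 20 µM and on dose response follow-up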
Each line names hits and unclear results; the compound was inactive in the other large screens. Unless noted, no rule for the calls is given here.

CCc1cc(C(=O)N2CCN(C(=O)c3ccco3)CC2)sc1C	none (no result: eIF4H FP inh, PABP FP inh)
NC(=O)c1c(NC(=O)c2ccco2)sc2c1CCC2	none
CCCCC(=O)N1CCN(c2ccc(OC)cc2[N+](=O)[O-])CC1	none
NC(=O)N=Nc1c(O)[nH]c2c(Br)cc(Br)cc12	none (no result: MT1-MMP act inh, PABP1 MLLE inh, SKN-1 inh)
Cc1ccc(NC(=S)N/N=C2/CCCCc3ccccc32)cc1	PABP1 MLLE inh 42
C[C@H]1COc2c(N3CCN(C)CC3)c(F)cc3c(=O)c(C(=O)O)cn1c23	none
O=c1oc2ccccc2c2oc3cc(O)c(O)cc3c12	eIF4H FP inh 100.7, PABP FP inh active
N=C(N)N=Nc1c(O)[nH]c2ccc(Br)cc12	none
COC(=O)C1=C(C)N=c2s/c(=C/c3cccs3)c(=O)n2C1c1ccc(F)cc1 (stereo unspecified)	SKN-1 inh 35
O=C(Nc1cc(-c2ccccc2)[nH]n1)c1ccccc1F	none
COc1cc(/C=C2\C(=O)N(c3ccccc3)N=C2C)ccc1Oc1ccc([N+](=O)[O-])cc1[N+](=O)[O-]	eIF4H FP inh active, PABP FP inh active
CCC(=O)NCCCc1nc2ccccc2n1Cc1ccccc1F	PABP FP inh active
COc1ccc(NC(=O)CCc2nnc3ccc(N4CCN(c5cccc(OC)c5)CC4)nn23)cc1	none
c1ccc2c(c1)NCC1CCCN21 (stereo unspecified)	eIF4H FP inh 104
O=C(NCc1ccco1)c1ccc(S(=O)(=O)N2CCOCC2)cc1	eIF4H FP inh 78.8, PABP FP inh active
Clc1ccc(Cc2nc(-c3cccnc3)no2)cc1	SKN-1 inh 41
CN(CCc1ccccc1)C(=O)c1ccc(NC(=O)Cc2ccc(NC(=O)C3CCCN(C(=O)C4CCCC4)C3)cc2)cc1 (stereo unspecified)	none (no result: eIF4H FP inh, PABP FP inh)
Cc1ccc2c(c1)-c1c(ssc1=S)C(C)(C)N2C(=O)c1ccco1	PABP1 MLLE inh 48
CCCCc1ccc(S(=O)(=O)NC(=O)C2(C)CCN2C(=O)C/C=C/c2ccccc2)cc1 (stereo unspecified)	none (no result: eIF4H FP inh, PABP FP inh)
COc1ccc(-c2onc3ccc(Cl)cc23)cc1	eIF4H FP inh 51, PABP FP inh active
CCC(=O)NCCn1c(C)cc2ccccc21	eIF4H FP inh 106.3, SKN-1 inh 39.0, PABP FP inh active
O=C(c1ccco1)N1CCN(C(=O)c2cc(-c3ccccn3)nc3ccc(Cl)cc23)CC1	eIF4H FP inh 100
CCN1CCc2c(sc3c2c(NCc2ccco2)nc2nnnn23)C1	eIF4H FP inh 57, PABP FP inh active
COC(=O)C1=CN(c2ccc(C)cc2)C(N)=C(C#N)C1c1ccc(OC)cc1 (stereo unspecified)	none (no result: eIF4H FP inh, PABP1 MLLE inh, PABP FP inh)
O=C(Nn1c(O)c(C=C2N=c3ccccc3=N2)sc1=S)c1cccc(Cl)c1	PABP FP inh active
O=c1cc(/C=C/c2cccs2)[nH]c2ccccc12	none
Cc1cc(C)nc(SCC(=O)c2cc3ccccc3oc2=O)n1	none
Cc1sc2nc(SCC(=O)c3cc(C)n(CC4CCCO4)c3C)n(C(C)C)c(=O)c2c1C (stereo unspecified)	eIF4H FP inh 64.9, PABP FP inh active
CC(C)OC(=O)n1c(=S)oc2ccccc21	none
CC(=Nc1ccccc1)C1=C(O)CSC1=O	eIF4H FP inh 34, PABP FP inh active
COc1cc2c(cc1OC)C(C1C(=O)CCCC1=O)N(C(=O)CCl)CC2 (stereo unspecified)	none
CCCCN(C(=O)c1cccc(S(=O)(=O)N(CC)c2ccccc2)c1)c1c(N)n(CC(C)C)c(=O)[nH]c1=O	none (no result: eIF4H FP inh, PABP FP inh)
Cc1ccc(S(=O)(=O)N2CCC(C(=O)N/N=C/c3cccn3C)CC2)cc1	none (no result: eIF4H FP inh, PABP FP inh)
Cc1ccsc1C(C(=O)NCc1ccccc1)N(C(=O)c1csnn1)c1ccccc1 (stereo unspecified)	none
CCOC(=O)Cc1cc(=O)n(-c2nc3ccccc3s2)[nH]1	eIF4H FP inh 69.7, PABP FP inh active
Clc1ccc(-c2nnc(-c3ccccc3)o2)cn1	SKN-1 inh 42
CCCCNC(=O)C1(C)CCN1C(=O)c1sccc1C (stereo unspecified)	none (no result: eIF4H FP inh, PABP FP inh)
O=C(NC1CCCCCC1)c1ccc(CS(=O)Cc2cccc(Cl)c2)o1 (stereo unspecified)	none
O=C(CCCN1C(=O)/C(=C/c2ccccc2)SC1=S)Nc1ccc(C(=O)O)c(O)c1	none
COc1cc(-c2cc(-c3ccc(O)cc3)nc(N)c2C#N)ccc1O	none
Cc1ccc(NC(=O)NCC2CC2(Cl)Cl)cc1 (stereo unspecified)	none
CCCN1C(=O)/C(=C/c2c(N3CCNC(=O)C3CC(=O)OCC)nc3c(C)cccn3c2=O)SC1=S (stereo unspecified)	eIF4H FP inh inconclusive, PABP FP inh inconclusive
O=C1CN(C(=O)c2ccc(Br)o2)C(c2ccccc2)c2cc(Br)ccc2N1 (stereo unspecified)	SKN-1 inh 58.9
Cc1ccc(C(=O)NC(=S)Nc2ccccc2C(F)(F)F)c(C)c1	SKN-1 inh 31.6
CC(=O)Nc1cc(-c2ccccc2)cn2c(-c3cccc(C(C)=O)c3)cnc12	none (no result: eIF4H FP inh, PABP FP inh)
CN(C)C(CNC(=O)CCc1nc2cc(Cl)ccc2n(Cc2ccccc2)c1=O)c1ccccc1 (stereo unspecified)	SKN-1 inh 57 (no result: eIF4H FP inh, PABP FP inh)
O=c1cc(O)c(-c2ccc(Cl)c(Cl)c2)c(Cl)[nH]1	eIF4H FP inh 82, PABP FP inh active
Cc1ccc(NC(=O)c2cc3ccccc3oc2=O)cc1S(=O)(=O)N(C)C	PABP FP inh active
Cc1cc(C(=O)CSc2nc3ccccc3o2)c(C)n1CC1CCCO1 (stereo unspecified)	eIF4H FP inh 52.0, PABP FP inh active
c1ccc(-c2cnc(-c3ccccc3)nn2)cc1	SKN-1 inh 52.1 (no result: eIF4H FP inh, PABP FP inh)
CC(C)(C)c1ccc(C2=CC(c3ccccc3F)n3ncnc3N2)cc1 (stereo unspecified)	none (no result: eIF4H FP inh, PABP FP inh)
CSc1ccc(/C=C/c2cc(=O)c3ccccc3[nH]2)cc1	eIF4H FP inh 131
Oc1ccc(-c2nc3ccccc3s2)cc1	none
CCNC(=S)NNC(=O)CCc1nc2cc(Cl)ccc2n(Cc2ccccc2)c1=O	none
Cn1nnc2c(C(N)=O)ncn2c1=O	PABP1 MLLE inh 39.3
CC1(OC(=O)CCc2ccccc2)C(=O)C=C2C=C(c3ccc(C#N)cc3)N(CC3CC3)C=C2C1=O (stereo unspecified)	none
O=[N+]([O-])c1nc2ccccc2[nH]1	none (no result: eIF4H FP inh, PABP FP inh)
CCN(CC)c1ccc(-c2c(C#N)c(N)nc(OC)c2C#N)cc1	eIF4H FP inh 60, PABP FP inh active
